# Assay results as given in ChEMBL document CHEMBL2176991 (J Med Chem, 2012).
# Activity calls are given as the source filed them. No cut-off for these calls is given here. Square brackets hold non-standard residues; d marks the D form. Peptide text beside a SMILES is read from it. * marks the point of attachment. X4 = O=C1OC2(c3ccc(O)cc3Oc3cc(O)ccc32)c2cccc(NC(=S)*)c21; βAla = NCCC(=O)O
# Columns and labels:
# LNCaP [1] = experiment: Cell cycle arrest in human LNCAP cells assessed as decrease in accumulation at S phase after 96 hrs by propidium iodide staining-based FACS flow cytometric analysis; format: functional
# LNCaP [2] = experiment: Cell cycle arrest in human LNCAP cells assessed as accumulation at S phase at 200 uM after 96 hrs by propidium iodide staining-based FACS flow cytometric analysis (reference value: 15.6 +/- 1.3 %); format: functional
# PC-3 = experiment: Cytotoxicity against human PC3 cells assessed as growth inhibition after 72 hrs by MTT assay; format: functional, cell-based
# Outline: (§1)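 Cells plated in 96-well format: DU145 and PC3 at 1500/well, LNCaP at 2500/well on poly-lysine. After 24 h, medium was changed and peptide added for 72 h in RPMI 1640 (5% FBS for DU145, 10% for LNCaP and PC3). MTT at 1 mg/mL final for 4 h (DU145, LNCaP) or 6 h (PC3). Formazan dissolved in 2-propanol-HCl and signal normalized to vehicle (water, 0.1% DMSO). IC50 from curve fitting.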
# LNCaP [3] = experiment: Cell cycle arrest in human LNCAP cells assessed as accumulation at G0/G1 phase after 96 hrs by propidium iodide staining-based FACS flow cytometric analysis
# LNCaP [4] = experiment: Cell cycle arrest in human LNCAP cells assessed as accumulation at G0/G1 phase at 100 uM after 96 hrs by propidium iodide staining-based FACS flow cytometric analysis (reference value: 74.3 +/- 0.1 %); format: functional
# Furin = Furin (Homo sapiens, UniProt P09958); experiment: Competitive inhibition of human recombinant furin expressed in Drosophila S2 cells using pyroGlu-Arg-Val-Lys-Arg-methyl-coumaryl-7-amide as substrate at pH 7.5 after 60 mins by spectrofluorometric analysis
# Outline: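 Recombinant soluble human furin from S2 medium, tested in 100 mM Hepes pH 7.5, 1 mM CaCl₂, 1 mM β-mercaptoethanol, 1.8 mg/mL BSA; substrate 100 μM, 37 °C, 60 min, kinetic fluorescence read. Inhibitors added at decreasing concentrations. Ki derived from IC50 by Cheng–Prusoff using Km 4.61 μM; three independent experiments.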
# [5] = molecular target: T1, Proprotein convertase subtilisin/kexin type 6 (Homo sapiens, UniProt P29122); experiment: Competitive inhibition of human recombinant PACE4 expressed in Drosophila S2 cells using pyroGlu-Arg-Val-Lys-Arg-methyl-coumaryl-7-amide as substrate at pH 6.5 after 60 mins by spectrofluorometric analysis
# T1 sequence (P29122 whole entry): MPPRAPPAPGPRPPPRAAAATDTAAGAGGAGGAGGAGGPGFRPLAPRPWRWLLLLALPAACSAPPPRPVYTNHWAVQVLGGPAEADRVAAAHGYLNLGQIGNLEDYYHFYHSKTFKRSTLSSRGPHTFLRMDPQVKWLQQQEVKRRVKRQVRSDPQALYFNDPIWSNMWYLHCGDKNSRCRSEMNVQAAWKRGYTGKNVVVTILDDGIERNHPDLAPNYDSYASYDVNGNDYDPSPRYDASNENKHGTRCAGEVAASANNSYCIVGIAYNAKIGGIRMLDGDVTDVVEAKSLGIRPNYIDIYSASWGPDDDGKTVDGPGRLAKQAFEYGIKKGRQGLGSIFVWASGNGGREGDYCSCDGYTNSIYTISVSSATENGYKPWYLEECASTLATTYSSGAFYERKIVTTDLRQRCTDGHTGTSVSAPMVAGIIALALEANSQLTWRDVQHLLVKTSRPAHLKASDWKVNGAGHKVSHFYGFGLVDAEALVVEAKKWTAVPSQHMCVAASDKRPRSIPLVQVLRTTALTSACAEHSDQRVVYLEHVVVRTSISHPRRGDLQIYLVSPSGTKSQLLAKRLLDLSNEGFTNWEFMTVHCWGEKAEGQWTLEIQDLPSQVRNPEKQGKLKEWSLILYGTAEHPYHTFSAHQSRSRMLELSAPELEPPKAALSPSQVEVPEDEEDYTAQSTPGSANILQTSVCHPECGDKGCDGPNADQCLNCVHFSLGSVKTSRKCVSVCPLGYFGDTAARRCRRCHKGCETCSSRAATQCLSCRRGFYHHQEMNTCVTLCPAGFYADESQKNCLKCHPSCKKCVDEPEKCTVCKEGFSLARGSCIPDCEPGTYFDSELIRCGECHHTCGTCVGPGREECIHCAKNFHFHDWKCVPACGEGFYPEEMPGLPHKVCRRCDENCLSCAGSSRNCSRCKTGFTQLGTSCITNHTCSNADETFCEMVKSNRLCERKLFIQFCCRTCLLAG
# Outline: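 Soluble human PACE4 purified from S2 conditioned medium, assayed in 20 mM Bis-Tris pH 6.5, 1 mM CaCl₂, 1.8 mg/mL BSA with 100 μM substrate, 37 °C, 60 min. Real-time fluorescence read; inhibitors added at decreasing concentrations. Ki from IC50 by Cheng–Prusoff, Km 3.5 μM. Means of three independent experiments.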
# Homo sapiens = organism: Homo sapiens; experiment: Selectivity ratio of Ki for human recombinant furin to Ki for human recombinant PACE4
# LNCaP [6] = experiment: Cell cycle arrest in human LNCAP cells assessed as accumulation at sub G1 phase at 200 uM after 96 hrs by propidium iodide staining-based FACS flow cytometric analysis (reference value: 0.3 +/- 0.2 %); format: functional
# LNCaP [7] = experiment: Cell cycle arrest in human LNCAP cells assessed as accumulation at S phase at 100 uM after 96 hrs by propidium iodide staining-based FACS flow cytometric analysis (reference value: 15.6 +/- 1.3 %); format: functional
# LNCaP [8] = experiment: Cell cycle arrest in human LNCAP cells assessed as accumulation at G2/M phase at 200 uM after 96 hrs by propidium iodide staining-based FACS flow cytometric analysis (reference value: 10.1 +/- […]); format: functional
# [9] = Stability of the compound in presence of aminopeptidase; format: ADME
# LNCaP [10] = experiment: Cytotoxicity against human LNCAP cells assessed as growth inhibition after 72 hrs by MTT assay; format: functional, cell-based; outline: as §1
# DU-145 [11] = experiment: Cytotoxicity against human DU145 cells assessed as growth inhibition after 72 hrs by MTT assay; format: functional, cell-based; details: DU-145, 72 h; outline: as §1
# DU-145 [12] = experiment: Cellular uptake in human DU145 cells at 10 uM after 1 hr by propidium iodide staining-based FACS flow cytometric analysis; format: ADME, cell-based; details: du-145, 1 h
# Outline: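 DU145 cells (4 × 10⁵) incubated 1 h with 10 μM FITC-labeled peptide in serum-free RPMI, then pelleted and washed twice with 0.05% trypsin for 5 min at 37 °C to strip membrane-bound label. Propidium iodide (10 μg/mL, 2 min) used to exclude cells with damaged membranes. At least 10000 events acquired by FACS; uptake reported as geometric mean fluorescence.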
# Chain of Furin (P09958 whole entry): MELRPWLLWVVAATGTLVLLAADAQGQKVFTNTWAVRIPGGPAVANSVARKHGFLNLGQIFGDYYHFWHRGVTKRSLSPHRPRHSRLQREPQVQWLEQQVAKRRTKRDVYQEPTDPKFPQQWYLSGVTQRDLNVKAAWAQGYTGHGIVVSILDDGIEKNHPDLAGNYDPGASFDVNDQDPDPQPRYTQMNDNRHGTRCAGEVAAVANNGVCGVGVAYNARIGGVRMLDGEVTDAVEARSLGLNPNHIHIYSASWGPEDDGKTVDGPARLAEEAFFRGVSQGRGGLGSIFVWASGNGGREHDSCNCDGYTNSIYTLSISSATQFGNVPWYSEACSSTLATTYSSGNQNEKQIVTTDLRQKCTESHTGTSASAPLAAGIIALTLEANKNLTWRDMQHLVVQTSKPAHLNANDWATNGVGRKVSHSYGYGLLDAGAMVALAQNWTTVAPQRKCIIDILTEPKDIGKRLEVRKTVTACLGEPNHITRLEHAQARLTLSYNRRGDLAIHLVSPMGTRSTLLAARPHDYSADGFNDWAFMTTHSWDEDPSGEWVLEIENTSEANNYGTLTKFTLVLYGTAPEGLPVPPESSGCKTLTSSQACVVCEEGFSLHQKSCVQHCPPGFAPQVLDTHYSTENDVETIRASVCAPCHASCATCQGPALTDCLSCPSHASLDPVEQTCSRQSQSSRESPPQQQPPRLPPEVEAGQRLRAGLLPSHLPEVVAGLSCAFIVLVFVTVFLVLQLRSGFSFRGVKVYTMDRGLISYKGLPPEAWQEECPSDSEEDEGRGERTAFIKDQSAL
SMILES,Ki (Furin) [nM],Ki [5] [nM],Ratio Ki (Homo sapiens),also measured
CC(=O)N[C@@H](CC(C)C)C(=O)N[C@@H](CC(C)C)C(=O)N[C@@H](CC(C)C)C(=O)N[C@@H](CC(C)C)C(=O)N[C@@H](CCCNC(=N)N)C(=O)N[C@H](C(=O)N[C@@H](CCCCN)C(=O)N[C@@H](CCCNC(=N)N)C(N)=O)C(C)C (Ac-LLLLRVKR-NH2),–,–,–,Activity (LNCaP [1]): Dose-dependent effect; Activity (LNCaP [2]): 9.3%; growth inhibition (GI) (PC-3): inactive; Activity (LNCaP [3]): Dose-dependent effect; Activity (LNCaP [4]): 79.7%
CC(=O)N[C@@H](CC(C)C)C(=O)N[C@@H](CC(C)C)C(=O)N[C@@H](CC(C)C)C(=O)N[C@@H](CCCN=C(N)N)C(=O)N[C@H](C(=O)N[C@@H](CCCCN)C(=O)N[C@@H](CCCN=C(N)N)C(N)=O)C(C)C,400,18,–,–
CC(C)C[C@H](NC(=O)[C@@H](N)CC(C)C)C(=O)N[C@@H](CCCNC(=N)N)C(=O)N[C@@H](CCCNC(=N)N)C(=O)N[C@@H](C)C(=O)N[C@@H](CCCCN)C(=O)N[C@@H](CCCNC(=N)N)C(=O)O (H-LLRRAKR-OH),–,0.34,36,–
CC(=O)N[C@H](CC(C)C)C(=O)N[C@@H](CC(C)C)C(=O)N[C@@H](CC(C)C)C(=O)N[C@@H](CC(C)C)C(=O)N[C@@H](CCCNC(=N)N)C(=O)N[C@H](C(=O)N[C@@H](CCCCN)C(=O)N[C@@H](CCCNC(=N)N)C(N)=O)C(C)C,–,–,–,Activity (LNCaP [1]): Dose-dependent effect; Activity (LNCaP [6]): 11.8%; Activity (LNCaP [2]): 8.4%; Activity (LNCaP [3]): Dose-dependent effect; Activity (LNCaP [7]): 11.8%; Activity (LNCaP [8]): 8.3%
N=C(N)NCCC[C@H](NC(=O)[C@H](CCCCN)NC(=O)[C@H](CO)NC(=O)[C@H](CCCNC(=N)N)NC(=O)[C@H](CCC(=O)O)NC(=O)[C@H](CCCCN)NC(=O)[C@@H](N)CCC(=O)O)C(=O)O (H-EKERSKR-OH),–,–,1.3,–
CC(=O)N[C@@H](CC(C)C)C(=O)N[C@@H](CC(C)C)C(=O)N[C@@H](CCCN=C(N)N)C(=O)N[C@H](C(=O)N[C@@H](CCCCN)C(=O)N[C@@H](CCCN=C(N)N)C(N)=O)C(C)C,900,240,–,–
CC(C)C[C@H](N)C(=O)N[C@@H](CCCNC(=N)N)C(=O)N[C@@H](CCCNC(=N)N)C(=O)N[C@@H](CCCNC(=N)N)C(=O)N[C@H](C(=O)N[C@@H](CCCCN)C(=O)N[C@@H](CCCNC(=N)N)C(=O)O)C(C)C (H-LRRRVKR-OH),–,–,1.3,–
CC(C)[C@H](N)C(=O)N[C@@H](CCCCN)C(=O)N[C@@H](CCCCN)C(=O)N[C@@H](CCCNC(=N)N)C(=O)N[C@H](C(=O)N[C@@H](CCCCN)C(=O)N[C@@H](CCCNC(=N)N)C(=O)O)[C@@H](C)O (H-VKKRTKR-OH),–,–,2.2,–
CC(C)C[C@H](N)C(=O)N[C@@H](CCCN=C(N)N)C(=O)N[C@@H](CCCN=C(N)N)C(=O)N[C@@H](CCCN=C(N)N)C(=O)N[C@H](C(=O)N[C@@H](CCCCN)C(=O)N[C@@H](CCCN=C(N)N)C(=O)O)C(C)C (H-LRRRVKR-OH),9,7,–,–
CC(=O)N[C@H](CC(C)C)C(=O)N[C@@H](CC(C)C)C(=O)N[C@@H](CC(C)C)C(=O)N[C@@H](CC(C)C)C(=O)N[C@@H](CCCN=C(N)N)C(=O)N[C@H](C(=O)N[C@@H](CCCCN)C(=O)N[C@@H](CCCN=C(N)N)C(N)=O)C(C)C,–,–,–,Stability [9]: Stable
C[C@H](N)C(=O)N[C@@H](CCCCN)C(=O)N[C@@H](CCCNC(=N)N)C(=O)N[C@@H](CCCNC(=N)N)C(=O)N[C@H](C(=O)N[C@@H](CCCCN)C(=O)N[C@@H](CCCNC(=N)N)C(=O)O)[C@@H](C)O (H-AKRRTKR-OH),–,0.4,4.2,–
CC(C)[C@H](N)C(=O)N[C@@H](CCCCN)C(=O)N[C@@H](CCCNC(=N)N)C(=O)N[C@@H](CCCNC(=N)N)C(=O)N[C@H](C(=O)N[C@@H](CCCCN)C(=O)N[C@@H](CCCNC(=N)N)C(=O)O)C(C)C (H-VKRRVKR-OH),–,–,2.7,–
N=C(N)NCCC[C@H](NC(=O)[C@H](CCCCN)NC(=O)[C@H](CCCCN)NC(=O)[C@H](CCCNC(=N)N)NC(=O)[C@H](CC(=O)O)NC(=O)[C@H](Cc1ccccc1)NC(=O)CN)C(=O)O (H-GFDRKKR-OH),–,–,1,–
CC(=O)N[C@@H](CC(C)C)C(=O)N[C@@H](CC(C)C)C(=O)N[C@@H](CC(C)C)C(=O)N[C@@H](CC(C)C)C(=O)N[C@@H](CCCNC(=N)N)C(=O)N[C@H](C(=O)N[C@@H](CCCCN)C(=O)N[C@H](CCCNC(=N)N)C(N)=O)C(C)C (Ac-LLLLRVK[dR]-NH2),–,–,–,IC50 (LNCaP [10]): 390000 nM; IC50 (DU-145 [11]): 440000 nM
CC(C)[C@H](N)C(=O)N[C@@H](CCCCN)C(=O)N[C@@H](CCCN=C(N)N)C(=O)N[C@@H](CCCN=C(N)N)C(=O)N[C@H](C(=O)N[C@@H](CCCCN)C(=O)N[C@@H](CCCN=C(N)N)C(=O)O)C(C)C (H-VKRRVKR-OH),–,2,–,–
CC(=O)OCCOCCOCCOCCOCCOCCOCCOCCN[C@@H](CC(C)C)C(=O)N[C@@H](CC(C)C)C(=O)N[C@@H](CC(C)C)C(=O)N[C@@H](CC(C)C)C(=O)N[C@@H](CCCNC(=N)N)C(=O)N[C@H](C(=O)N[C@@H](CCCCN)C(=O)N[C@@H](CCCNC(=N)N)C(N)=O)C(C)C,480,19,–,IC50 (DU-145 [11]): > 500000 nM
NCCCC[C@H](NC(=O)[C@H](CCCCN)NC(=O)[C@H](CCCN=C(N)N)NC(=O)[C@H](CC(=O)O)NC(=O)[C@H](Cc1ccccc1)NC(=O)CN)C(=O)N[C@@H](CCCN=C(N)N)C(=O)O (H-GFDRKKR-OH),> 1000,> 1000,–,–
CC(C)C[C@H](NC(=O)CCNC(=S)Nc1cccc2c1C(=O)OC21c2ccc(O)cc2Oc2cc(O)ccc21)C(=O)N[C@@H](CC(C)C)C(=O)N[C@@H](CC(C)C)C(=O)N[C@@H](CC(C)C)C(=O)N[C@@H](CCCNC(=N)N)C(=O)N[C@H](C(=O)N[C@@H](CCCCN)C(=O)N[C@@H](CCCNC(=N)N)C(N)=O)C(C)C ({X4-βAla}-LLLLRVKR-NH2),–,–,–,Drug uptake (DU-145 [12]): Active
CC(=O)CCCCCCCCN[C@@H](CC(C)C)C(=O)N[C@@H](CC(C)C)C(=O)N[C@@H](CC(C)C)C(=O)N[C@@H](CC(C)C)C(=O)N[C@@H](CCCNC(=N)N)C(=O)N[C@H](C(=O)N[C@@H](CCCCN)C(=O)N[C@@H](CCCNC(=N)N)C(N)=O)C(C)C,500,23,–,IC50 (DU-145 [11]): 80000 nM
